Results taken from ChEMBL document CHEMBL4152382, “Discovery of Tarantula Venom-Derived NaV1.7-Inhibitory JzTx-V Peptide 5-Br-Trp24 Analogue AM-6120 with Systemic Block of Histamine-Induced Pruritis” (J Med Chem, 2018).

Experiments:
[1] = biological target: Sodium channel protein type 9 subunit alpha (Homo sapiens, UniProt Q15858); assay: Inhibition of human Nav1.7 expressed in HEK293 cells at holding potential of -125 mV […] by patchxpress-based electrophysiology assay; format: cell-based
[2] = biological target: Sodium channel protein type 4 subunit alpha (Homo sapiens, UniProt P35499); assay: Inhibition of human Nav1.4 expressed in HEK293 cells at holding potential of -125 mV […] by patchxpress-based electrophysiology assay; format: cell-based
Chain of Sodium channel protein type 4 subunit alpha (P35499 whole entry): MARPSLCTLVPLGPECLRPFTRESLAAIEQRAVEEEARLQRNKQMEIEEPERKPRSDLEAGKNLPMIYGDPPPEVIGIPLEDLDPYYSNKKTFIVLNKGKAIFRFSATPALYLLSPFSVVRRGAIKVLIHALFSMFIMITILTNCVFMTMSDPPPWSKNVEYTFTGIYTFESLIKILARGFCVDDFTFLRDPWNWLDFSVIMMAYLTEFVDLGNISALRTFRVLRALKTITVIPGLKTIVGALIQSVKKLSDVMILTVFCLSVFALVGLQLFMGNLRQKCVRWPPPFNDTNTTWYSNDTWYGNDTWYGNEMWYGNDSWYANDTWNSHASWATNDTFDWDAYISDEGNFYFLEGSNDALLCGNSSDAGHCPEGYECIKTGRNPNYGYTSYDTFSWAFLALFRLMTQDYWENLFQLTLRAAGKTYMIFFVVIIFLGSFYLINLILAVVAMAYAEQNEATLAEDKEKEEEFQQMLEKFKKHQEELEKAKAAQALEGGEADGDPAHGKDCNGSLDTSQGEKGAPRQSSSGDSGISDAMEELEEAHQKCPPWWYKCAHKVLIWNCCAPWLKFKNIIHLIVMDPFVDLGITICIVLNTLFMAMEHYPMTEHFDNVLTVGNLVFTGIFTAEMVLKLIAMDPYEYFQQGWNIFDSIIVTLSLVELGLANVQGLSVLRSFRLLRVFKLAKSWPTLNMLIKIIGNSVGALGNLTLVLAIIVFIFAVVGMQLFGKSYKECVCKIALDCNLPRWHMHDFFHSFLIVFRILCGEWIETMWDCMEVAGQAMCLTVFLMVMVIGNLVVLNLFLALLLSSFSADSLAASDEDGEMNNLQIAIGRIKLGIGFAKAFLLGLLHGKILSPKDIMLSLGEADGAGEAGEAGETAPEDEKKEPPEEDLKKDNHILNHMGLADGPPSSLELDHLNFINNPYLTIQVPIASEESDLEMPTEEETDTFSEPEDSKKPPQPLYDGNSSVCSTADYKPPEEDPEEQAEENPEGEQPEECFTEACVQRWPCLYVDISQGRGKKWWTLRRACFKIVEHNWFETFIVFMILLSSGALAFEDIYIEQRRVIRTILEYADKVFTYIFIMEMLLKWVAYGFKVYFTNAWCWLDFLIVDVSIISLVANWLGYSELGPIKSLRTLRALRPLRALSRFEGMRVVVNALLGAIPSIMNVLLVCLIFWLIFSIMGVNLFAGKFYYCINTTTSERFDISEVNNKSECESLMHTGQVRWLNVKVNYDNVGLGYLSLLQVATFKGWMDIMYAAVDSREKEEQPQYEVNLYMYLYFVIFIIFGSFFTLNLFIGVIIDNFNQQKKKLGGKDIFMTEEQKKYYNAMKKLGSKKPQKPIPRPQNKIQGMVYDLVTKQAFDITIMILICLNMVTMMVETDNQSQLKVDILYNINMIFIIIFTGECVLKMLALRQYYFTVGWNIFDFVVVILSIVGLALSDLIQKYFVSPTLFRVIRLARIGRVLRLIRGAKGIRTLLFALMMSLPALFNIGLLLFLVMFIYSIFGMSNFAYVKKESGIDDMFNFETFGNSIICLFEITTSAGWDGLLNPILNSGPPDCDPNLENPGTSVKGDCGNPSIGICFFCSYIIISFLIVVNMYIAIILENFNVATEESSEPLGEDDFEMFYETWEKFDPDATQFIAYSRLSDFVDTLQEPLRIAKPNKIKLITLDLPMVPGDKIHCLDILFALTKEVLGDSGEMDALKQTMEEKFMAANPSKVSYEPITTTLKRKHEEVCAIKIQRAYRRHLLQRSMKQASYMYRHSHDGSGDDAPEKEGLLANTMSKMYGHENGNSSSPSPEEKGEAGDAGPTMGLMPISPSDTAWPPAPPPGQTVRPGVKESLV

[3] = biological target: Sodium channel protein type 8 subunit alpha (Homo sapiens, UniProt Q9UQD0); assay: Inhibition of human Nav1.6 expressed in HEK293 cells at holding potential of -125 mV […] by patchxpress-based electrophysiology assay; format: cell-based
[4] = biological target: Sodium channel protein type 5 subunit alpha (Homo sapiens, UniProt Q14524); assay: Inhibition of human Nav1.5 expressed in HEK293 cells at holding potential of […] after 10 mins by patchxpress-based electrophysiology assay; format: cell-based
[5] = biological target: Sodium channel protein type 10 subunit alpha (Homo sapiens, UniProt Q9Y5Y9); assay: Inhibition of human Nav1.8 expressed in HEK293 cells after 10 mins by patchxpress-based electrophysiology; format: cell-based
[6] = AUCt in C57/BL6 mouse at 2 mg/kg, sc by LC-MS/MS analysis; format: ADME, organism-based; settings: in vivo
In short: (§1)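 Male C57Bl/6 mice, n = 3 per time point, given a single 2 mg/kg subcutaneous dose. Plasma levels were quantified by LC-MS/MS over time, and pharmacokinetic parameters were derived from the plasma profiles. Data are reported as mean ± SEM for each time point.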

[7] = Apparent […] clearance in C57/BL6 mouse at 2 mg/kg, sc by LC-MS/MS analysis; format: ADME, organism-based; settings: in vivo; in short: as §1
[8] = Cmax in C57/BL6 mouse at 2 mg/kg, sc by LC-MS/MS analysis; format: ADME, organism-based; set-up: dose 2 mg/kg, route subcutaneous; settings: in vivo; in short: as §1
[9] = MRT in C57/BL6 mouse at 2 mg/kg, sc by LC-MS/MS analysis; format: ADME, organism-based; settings: in vivo; in short: as §1
[10] = Half life in C57/BL6 mouse at 2 mg/kg, sc by LC-MS/MS analysis; format: ADME, organism-based; settings: in vivo; in short: as §1
[11] = Tmax in C57/BL6 mouse at 2 mg/kg, sc by LC-MS/MS analysis; format: ADME, organism-based; settings: in vivo; in short: as §1
Mus musculus = assay: Volume of distribution at steady state in C57/BL6 mouse at 2 mg/kg, sc by LC-MS/MS analysis; format: ADME, organism-based; settings: in vivo; in short: as §1
[12] = Plasma concentration in C57/BL6 mouse at 2 mg/kg, sc after 30 mins by LC-MS/MS analysis; format: ADME, organism-based; settings: in vivo, 0.5 h; in short: as §1

Chain of Sodium channel protein type 9 subunit alpha (Q15858 whole entry): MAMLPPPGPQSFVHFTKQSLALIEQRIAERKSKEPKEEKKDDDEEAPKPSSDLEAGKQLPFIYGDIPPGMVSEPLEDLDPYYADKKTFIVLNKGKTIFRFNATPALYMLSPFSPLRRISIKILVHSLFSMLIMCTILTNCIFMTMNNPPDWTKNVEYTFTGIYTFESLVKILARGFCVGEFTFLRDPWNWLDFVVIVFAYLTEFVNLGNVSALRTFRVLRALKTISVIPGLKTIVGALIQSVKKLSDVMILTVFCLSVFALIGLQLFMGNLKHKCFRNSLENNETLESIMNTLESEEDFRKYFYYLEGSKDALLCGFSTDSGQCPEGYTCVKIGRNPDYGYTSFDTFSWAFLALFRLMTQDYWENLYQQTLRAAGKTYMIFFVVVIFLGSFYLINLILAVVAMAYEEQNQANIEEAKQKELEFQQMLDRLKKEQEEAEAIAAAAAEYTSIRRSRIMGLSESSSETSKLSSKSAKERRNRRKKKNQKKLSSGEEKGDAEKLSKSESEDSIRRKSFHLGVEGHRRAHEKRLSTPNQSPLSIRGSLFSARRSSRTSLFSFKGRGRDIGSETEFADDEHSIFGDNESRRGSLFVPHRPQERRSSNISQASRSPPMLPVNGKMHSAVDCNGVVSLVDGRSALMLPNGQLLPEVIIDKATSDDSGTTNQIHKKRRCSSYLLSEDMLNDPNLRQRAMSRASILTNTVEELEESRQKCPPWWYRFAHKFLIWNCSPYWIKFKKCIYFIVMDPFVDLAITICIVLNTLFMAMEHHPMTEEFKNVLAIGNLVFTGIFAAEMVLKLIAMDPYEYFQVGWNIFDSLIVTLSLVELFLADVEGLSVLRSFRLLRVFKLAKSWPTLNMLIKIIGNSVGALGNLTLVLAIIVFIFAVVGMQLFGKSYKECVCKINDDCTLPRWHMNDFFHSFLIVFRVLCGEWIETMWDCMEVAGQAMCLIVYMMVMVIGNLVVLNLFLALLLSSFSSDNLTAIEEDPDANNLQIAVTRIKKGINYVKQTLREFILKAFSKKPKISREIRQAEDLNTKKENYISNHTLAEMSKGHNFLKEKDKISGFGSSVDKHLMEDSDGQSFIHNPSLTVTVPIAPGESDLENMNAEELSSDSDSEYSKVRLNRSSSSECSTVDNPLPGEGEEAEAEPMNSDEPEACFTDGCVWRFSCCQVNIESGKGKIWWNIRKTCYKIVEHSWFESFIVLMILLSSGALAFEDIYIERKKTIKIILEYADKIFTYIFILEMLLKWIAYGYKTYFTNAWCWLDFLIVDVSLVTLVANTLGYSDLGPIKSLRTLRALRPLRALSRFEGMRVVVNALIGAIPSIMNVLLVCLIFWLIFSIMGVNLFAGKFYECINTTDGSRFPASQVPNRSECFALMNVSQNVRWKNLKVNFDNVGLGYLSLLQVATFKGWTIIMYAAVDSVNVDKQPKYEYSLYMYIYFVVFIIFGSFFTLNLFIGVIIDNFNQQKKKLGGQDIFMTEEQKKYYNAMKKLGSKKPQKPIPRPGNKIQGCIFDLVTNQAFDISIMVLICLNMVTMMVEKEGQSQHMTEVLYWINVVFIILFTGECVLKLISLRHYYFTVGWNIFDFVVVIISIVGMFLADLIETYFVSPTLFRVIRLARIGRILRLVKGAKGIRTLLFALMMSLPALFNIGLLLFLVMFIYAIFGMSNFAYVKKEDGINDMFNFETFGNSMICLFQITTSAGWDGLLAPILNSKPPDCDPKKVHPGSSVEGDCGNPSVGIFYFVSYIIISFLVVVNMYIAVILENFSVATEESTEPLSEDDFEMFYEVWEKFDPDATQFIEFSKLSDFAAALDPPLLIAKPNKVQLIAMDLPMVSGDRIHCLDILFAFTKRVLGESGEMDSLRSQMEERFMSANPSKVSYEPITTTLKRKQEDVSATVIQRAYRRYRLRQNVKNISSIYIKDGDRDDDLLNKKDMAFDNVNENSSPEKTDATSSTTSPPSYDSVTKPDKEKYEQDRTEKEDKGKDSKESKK

Row | SMILES | IC50 [1] | IC50 [2] | further results
1 | C#CC[C@H](N)C(=O)N[C@@H](Cc1ccc(O)cc1)C(=O)N[C@H]1CSSC[C@@H]2NC(=O)[C@@H]3CSSC[C@@H](C(=O)N[C@@H](CCCNC(=N)N)C(=O)N[C@@H](CCCCN)C(=O)N[C@@H](CCC(=O)O)C(=O)N[C@@H](Cc4ccccc4)C(N)=O)NC(=O)[C@H](Cc4c[nH]c5ccccc45)NC(=O)[C@H](CC(C)C)NC(=O)[C@H](CCCCN)NC(=O)[C@H](CSSC[C@H](NC(=O)[C@H]([C@@H](C)O)NC(=O)[C@H](Cc4c[nH]c5ccccc45)NC(=O)[C@H](CCCC)NC(=O)[C@H](Cc4c[nH]c5ccccc45)NC(=O)[C@H](CCCCN)NC(=O)[C@H](CCC(N)=O)NC1=O)C(=O)N[C@@H](CC(=O)O)C(=O)N[C@@H](CO)C(=O)N[C@@H](CCCCN)C(=O)N[C@@H](CCCNC(=N)N)C(=O)N[C@@H](C)C(=O)N3)NC(=O)[C@H](CCCNC(=N)N)NC(=O)[C@H](CC(C)C)NC(=O)CNC(=O)[C@H](CCC(=O)O)NC2=O | 0.2 nM | 162 nM | –
2 | C#CC[C@H](NC(=O)[C@@H](N)CCC(=O)O)C(=O)N[C@H]1CSSC[C@@H]2NC(=O)[C@@H]3CSSC[C@@H](C(=O)N[C@@H](CCCNC(=N)N)C(=O)N[C@@H](CCCCN)C(=O)N[C@@H](CCC(=O)O)C(=O)N[C@H](C(N)=O)[C@@H](C)CC)NC(=O)[C@H](Cc4c[nH]c5ccc(Br)cc45)NC(=O)[C@H](CC(C)C)NC(=O)[C@H](CCCCN)NC(=O)[C@H](CSSC[C@H](NC(=O)[C@H]([C@@H](C)O)NC(=O)[C@H](Cc4c[nH]c5ccccc45)NC(=O)[C@H](CCCC)NC(=O)[C@H](Cc4c[nH]c5ccccc45)NC(=O)[C@H](CCCCN)NC(=O)[C@H](CCC(N)=O)NC1=O)C(=O)N[C@@H](CC(=O)O)C(=O)N[C@@H](CCC(=O)O)C(=O)N[C@@H](CCCCN)C(=O)N[C@@H](CCCNC(=N)N)C(=O)N[C@@H](C)C(=O)N3)NC(=O)[C@H](CCCNC(=N)N)NC(=O)[C@H](CC(C)C)NC(=O)CNC(=O)[C@H](CCC(=O)O)NC2=O | 2.5 nM | 89 nM | –
3 | C#CC[C@H](N)C(=O)N[C@@H](Cc1ccc(O)cc1)C(=O)N[C@H]1CSSC[C@@H]2NC(=O)[C@@H]3CSSC[C@@H](C(=O)N[C@@H](CCCNC(=N)N)C(=O)N[C@@H](CCCCN)C(=O)N[C@@H](CCC(=O)O)C(=O)N[C@H](C(N)=O)[C@@H](C)CC)NC(=O)[C@H](Cc4c[nH]c5ccc(Br)cc45)NC(=O)[C@H](CC(C)C)NC(=O)[C@H](CCCCN)NC(=O)[C@H](CSSC[C@H](NC(=O)[C@H]([C@@H](C)O)NC(=O)[C@H](Cc4c[nH]c5ccccc45)NC(=O)[C@H](CCCC)NC(=O)[C@H](Cc4c[nH]c5ccccc45)NC(=O)[C@H](CCCCN)NC(=O)[C@H](CCC(N)=O)NC1=O)C(=O)N[C@@H](CC(=O)O)C(=O)N[C@@H](CO)C(=O)N[C@@H](CCCCN)C(=O)N[C@@H](CCCNC(=N)N)C(=O)N[C@@H](C)C(=O)N3)NC(=O)[C@H](CCCNC(=N)N)NC(=O)[C@H](CC(C)C)NC(=O)CNC(=O)[C@H](CCC(=O)O)NC2=O | 0.26 nM | 53 nM | IC50 [3]: 66 nM; IC50 [4]: 260 nM; IC50 [5]: 509 nM; AUC(0-t) [6]: 3.44 µM·h; CL/F [7]: 2.57 mL/min/kg; Cmax [8]: 892 nM; MRT [9]: 3.55 h; half-life [10]: 143 min; Tmax [11]: 30 min; Vdss (Mus musculus): 0.547 L/kg; Drug uptake [12]: Active
4 | C#CC[C@H](N)C(=O)N[C@@H](Cc1ccc(O)cc1)C(=O)N[C@H]1CSSC[C@@H]2NC(=O)[C@@H]3CSSC[C@@H](C(=O)N[C@@H](CCCNC(=N)N)C(=O)N[C@@H](CCCCN)C(=O)N[C@@H](CCC(=O)O)C(=O)N[C@@H](Cc4c[nH]c5ccccc45)C(N)=O)NC(=O)[C@H](Cc4c[nH]c5ccccc45)NC(=O)[C@H](CC(C)C)NC(=O)[C@H](CCCCN)NC(=O)[C@H](CSSC[C@H](NC(=O)[C@H]([C@@H](C)O)NC(=O)[C@H](Cc4c[nH]c5ccccc45)NC(=O)[C@H](CCCC)NC(=O)[C@H](Cc4c[nH]c5ccccc45)NC(=O)[C@H](CCCCN)NC(=O)[C@H](CCC(N)=O)NC1=O)C(=O)N[C@@H](CC(=O)O)C(=O)N[C@@H](CO)C(=O)N[C@@H](CCCCN)C(=O)N[C@@H](CCCNC(=N)N)C(=O)N[C@@H](C)C(=O)N3)NC(=O)[C@H](CCCNC(=N)N)NC(=O)[C@H](CC(C)C)NC(=O)CNC(=O)[C@H](CCC(=O)O)NC2=O | 0.2 nM | 92 nM | –
5 | C#CC[C@H](N)C(=O)N[C@@H](Cc1ccc(O)cc1)C(=O)N[C@H]1CSSC[C@@H]2NC(=O)[C@@H]3CSSC[C@@H](C(=O)N[C@@H](CCCNC(=N)N)C(=O)N[C@@H](CCCCN)C(=O)N[C@@H](CCC(=O)O)C(=O)N[C@@H](CCc4ccccc4)C(N)=O)NC(=O)[C@H](Cc4c[nH]c5ccccc45)NC(=O)[C@H](CC(C)C)NC(=O)[C@H](CCCCN)NC(=O)[C@H](CSSC[C@H](NC(=O)[C@H]([C@@H](C)O)NC(=O)[C@H](Cc4c[nH]c5ccccc45)NC(=O)[C@H](CCCC)NC(=O)[C@H](Cc4c[nH]c5ccccc45)NC(=O)[C@H](CCCCN)NC(=O)[C@H](CCC(N)=O)NC1=O)C(=O)N[C@@H](CC(=O)O)C(=O)N[C@@H](CO)C(=O)N[C@@H](CCCCN)C(=O)N[C@@H](CCCNC(=N)N)C(=O)N[C@@H](C)C(=O)N3)NC(=O)[C@H](CCCNC(=N)N)NC(=O)[C@H](CC(C)C)NC(=O)CNC(=O)[C@H](CCC(=O)O)NC2=O | 0.3 nM | 23 nM | –
6 | C#CC[C@H](NC(=O)[C@@H](N)CCC(=O)O)C(=O)N[C@H]1CSSC[C@@H]2NC(=O)[C@@H]3CSSC[C@@H](C(=O)N[C@@H](CCCNC(=N)N)C(=O)N[C@@H](CCCCN)C(=O)N[C@@H](CCC(=O)O)C(=O)N[C@H](C(N)=O)[C@@H](C)CC)NC(=O)[C@H](Cc4c[nH]c5ccc(Br)cc45)NC(=O)[C@H](CC(C)C)NC(=O)[C@H](CCCCN)NC(=O)[C@H](CSSC[C@H](NC(=O)[C@H]([C@@H](C)O)NC(=O)[C@H](Cc4c[nH]c5ccccc45)NC(=O)[C@H](CCCC)NC(=O)[C@H](Cc4c[nH]c5ccccc45)NC(=O)[C@H](CCCCN)NC(=O)[C@H](CCC(N)=O)NC1=O)C(=O)N[C@@H](CC(=O)O)C(=O)N[C@@H](CO)C(=O)N[C@@H](CCC(=O)O)C(=O)N[C@@H](CCCNC(=N)N)C(=O)N[C@@H](C)C(=O)N3)NC(=O)[C@H](CCCNC(=N)N)NC(=O)[C@H](CC(C)C)NC(=O)CNC(=O)[C@H](CCC(=O)O)NC2=O | 0.5 nM | 72 nM | –
7 | C#CC[C@H](N)C(=O)N[C@@H](Cc1ccc(O)cc1)C(=O)N[C@H]1CSSC[C@@H]2NC(=O)[C@@H]3CSSC[C@@H](C(=O)N[C@@H](CCCNC(=N)N)C(=O)N[C@@H](CCCCN)C(=O)N[C@@H](CCC(=O)O)C(=O)N[C@H](C(N)=O)[C@@H](C)CC)NC(=O)[C@H](Cc4c[nH]c5ccccc45)NC(=O)[C@H](CC(C)C)NC(=O)[C@H](CCCCN)NC(=O)[C@H](CSSC[C@H](NC(=O)[C@H]([C@@H](C)O)NC(=O)[C@H](Cc4c[nH]c5ccccc45)NC(=O)[C@H](CCCC)NC(=O)[C@H](Cc4ccccc4)NC(=O)[C@H](CCCCN)NC(=O)[C@H](CCC(N)=O)NC1=O)C(=O)N[C@@H](CC(=O)O)C(=O)N[C@@H](CO)C(=O)N[C@@H](CCCCN)C(=O)N[C@@H](CCCNC(=N)N)C(=O)N[C@@H](C)C(=O)N3)NC(=O)[C@H](CCCNC(=N)N)NC(=O)[C@H](CC(C)C)NC(=O)CNC(=O)[C@H](CCC(=O)O)NC2=O | 1.3 nM | 52 nM | –
8 | C#CC[C@H](N)C(=O)N[C@@H](Cc1ccc(O)cc1)C(=O)N[C@H]1CSSC[C@@H]2NC(=O)[C@@H]3CSSC[C@@H](C(=O)N[C@@H](CCCNC(=N)N)C(=O)N[C@@H](CCCCN)C(=O)N[C@@H](CCC(=O)O)C(=O)N[C@H](C(N)=O)[C@@H](C)CC)NC(=O)[C@H](Cc4c[nH]c5cc(Br)ccc45)NC(=O)[C@H](CC(C)C)NC(=O)[C@H](CCCCN)NC(=O)[C@H](CSSC[C@H](NC(=O)[C@H]([C@@H](C)O)NC(=O)[C@H](Cc4c[nH]c5ccccc45)NC(=O)[C@H](CCCC)NC(=O)[C@H](Cc4c[nH]c5ccccc45)NC(=O)[C@H](CCCCN)NC(=O)[C@H](CCC(N)=O)NC1=O)C(=O)N[C@@H](CC(=O)O)C(=O)N[C@@H](CO)C(=O)N[C@@H](CCCCN)C(=O)N[C@@H](CCCNC(=N)N)C(=O)N[C@@H](C)C(=O)N3)NC(=O)[C@H](CCCNC(=N)N)NC(=O)[C@H](CC(C)C)NC(=O)CNC(=O)[C@H](CCC(=O)O)NC2=O | 8.9 nM | 39 nM | –
9 | C#CC[C@H](NC(=O)[C@@H](N)CCC(=O)O)C(=O)N[C@H]1CSSC[C@@H]2NC(=O)[C@@H]3CSSC[C@@H](C(=O)N[C@@H](CCCNC(=N)N)C(=O)N[C@@H](CCCCN)C(=O)N[C@@H](CCC(=O)O)C(=O)N[C@H](C(N)=O)[C@@H](C)CC)NC(=O)[C@H](Cc4c[nH]c5ccc(Br)cc45)NC(=O)[C@H](CC(C)C)NC(=O)[C@H](CCCCN)NC(=O)[C@H](CSSC[C@H](NC(=O)[C@H]([C@@H](C)O)NC(=O)[C@H](Cc4c[nH]c5ccccc45)NC(=O)[C@H](CCCC)NC(=O)[C@H](Cc4c[nH]c5ccccc45)NC(=O)[C@H](CCCCN)NC(=O)[C@H](CCC(N)=O)NC1=O)C(=O)N[C@@H](CC(=O)O)C(=O)N[C@@H](CO)C(=O)N[C@@H](CCCCN)C(=O)N[C@@H](CCCNC(=N)N)C(=O)N[C@@H](CCC(=O)O)C(=O)N3)NC(=O)[C@H](CCCNC(=N)N)NC(=O)[C@H](CC(C)C)NC(=O)CNC(=O)[C@H](CCC(=O)O)NC2=O | 1.3 nM | 182 nM | –
